Measured values published in ChEMBL document CHEMBL4321807, “Cyanine-Gemcitabine Conjugates as Targeted Theranostic Agents for Glioblastoma Tumor Cells” (J Med Chem, 2019).
The source made the active and inactive calls. The calls are words filed in the database; no cut-off is given here.

Legend:
[1] = Drug uptake in Fox1nu mouse xenografted with luciferase and RFP reporter expressing human U87 cells assessed as increase in fluorescence signal in tumor at 10 mg/kg, iv measured after 30 mins post drug administration by fluorescence imaging analysis; type: ADME, organism-based; details: in vivo, 0.5 h
Procedure, shortened: (§1)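 Xenograft mice carried subcutaneous U87-RFP-LUC flank tumors. Each received 10 mg/kg by retro-orbital i.v. injection in vehicle (2% DMSO, 9% ethanol, 9% BSA in PBS). Whole-body NIR fluorescence (ex 745/em 840 nm, radiant efficiency) imaged on IVIS under isoflurane at set times after injection. For organ signal, tumor and organs were dissected and imaged ex vivo.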

HEK293 = test: Cytotoxicity against human HEK293 cells assessed as reduction in cell viability at 0.0001 to 10 uM incubated for 72 hrs by AlamarBlue assay; type: cell-based; details: hek293, 72 h
Procedure, shortened: (§2)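 LN18 and LN229 cells in DMEM with 5% FBS; HEK293 in DMEM/F12 with 10% FBS. Seeded at 2500/well and left overnight. Compounds added in PFHM II to final 0.0001–10 μM for 72 h. Viability by AlamarBlue, fluorescence Ex/Em 560/590 nm.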

[2] = Drug uptake in Fox1nu mouse xenografted with luciferase and RFP reporter expressing human U87 cells assessed as decrease in drug residual at 10 mg/kg, iv measured […] post drug administration by fluorescence imaging analysis relative to control; type: ADME, organism-based; details: in vivo, 48 h, in the assay text read “48 hrs” for “24 hrs”; procedure, shortened: as §1
[3] = Toxicity in […] mouse xenografted with luciferase and RFP reporter expressing human U87 cells assessed as effect on body weight at 10 mg/kg, iv administered at day 4 and day 8 post inoculation and six injections weekly measured after 5 weeks; type: organism-based; details: in vivo, 840 h
LN-229 = test: Cytotoxicity against human LN229 cells assessed as reduction in cell viability at 0.0001 to 10 uM incubated for 72 hrs by AlamarBlue assay; type: functional, cell-based; procedure, shortened: as §2
[4] = Drug uptake in tumor of Fox1nu mouse xenografted with luciferase and RFP reporter expressing human U87 cells at 10 mg/kg, iv measured after 2 days post drug administration by fluorescence imaging analysis; type: ADME, organism-based, Neoplasm, U-87MG ATCC; details: in vivo, 48 h; procedure, shortened: as §1
[5] = Half life of compound in human U87 tumor homogenate at 50 uM measured upto 72 hrs by HPLC analysis; type: ADME, U-87MG ATCC
Procedure, shortened: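 Tumor homogenate prepared from U87 xenograft tissue in RIPA buffer (on ice), clarified by centrifugation and 0.2 μm filtration. Compound at 50 μM incubated at 37 °C for up to 72 h. Samples run on analytical C4 HPLC (5–90% MeCN gradient, 0.1% TFA) with 780 nm absorbance. Peak area normalized over time.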

[6] = Drug uptake in tumor of Fox1nu mouse xenografted with luciferase and RFP reporter expressing human U87 cells at 10 mg/kg, iv measured after 2 hrs post drug administration by fluorescence imaging analysis; type: ADME, organism-based, Neoplasm, U-87MG ATCC; details: in vivo; procedure, shortened: as §1
[7] = Drug localization in mitochondria of human U87 cells at 20 uM incubated for 45 mins by Mitotracker staining-based confocal fluorescence microscopy; type: ADME; details: u-87mg atcc, 0.75 h
Procedure, shortened: (§3)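 U87 cells seeded at 10 000/well in imaging chambers and left overnight. Exposed to 20 μM compound in FluoroBrite DMEM for 45 min at 37 °C, then washed with HBSS. Stained 15 min with LysoTracker (1:10 000) or MitoTracker (1:15 000), plus NucBlue nuclear stain. Imaged live by confocal microscopy at 60×, dye excited at 633 nm. Colocalization scored by Pearson's correlation coefficient.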

[8] = (§4) Drug metabolism in mouse serum assessed as 2-((E)-2-((E)-2-((2-Carboxyethyl)thio)-3-(2-((E)-1-(5-carboxypentyl)-3,3-dimethylindolin-2-ylidene)ethylidene)cyclohex-1-en-1-yl)vinyl)-1-(5-carboxypentyl)-3,3-dimethyl-3H-indol-1-ium chloride formation at 50 uM by HPLC analysis; type: ADME, cell-free
Procedure, shortened: (§5)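 Compound at 50 μM in commercial mouse serum at 37 °C. Followed by C4 HPLC with 780 nm absorbance; the metabolite was identified by MS and by coelution with a synthesized standard. Variant conditions: protease/phosphatase inhibitor cocktail premixed at 10% in serum, or incubation at low temperature.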

[9] = Drug uptake in liver of Fox1nu mouse xenografted with luciferase and RFP reporter expressing human U87 cells at 10 mg/kg, iv measured after 2 days post drug administration by fluorescence imaging analysis; type: ADME, organism-based, U-87MG ATCC; details: in vivo, 48 h; procedure, shortened: as §1
LN-18 = test: Cytotoxicity against human LN18 cells assessed as reduction in cell viability at 0.0001 to 10 uM incubated for 72 hrs by AlamarBlue assay; type: functional, cell-based; procedure, shortened: as §2
[10] = Drug uptake in large intestine of Fox1nu mouse xenografted with luciferase and RFP reporter expressing human U87 cells at 10 mg/kg, iv measured after 2 hrs post drug administration by fluorescence imaging analysis; type: ADME, organism-based, U-87MG ATCC; details: in vivo; procedure, shortened: as §1
[11] = Drug uptake in Fox1nu mouse xenografted with luciferase and RFP reporter expressing human U87 cells assessed as increase in fluorescence signal in liver at 10 mg/kg, iv measured after 30 mins post drug administration by fluorescence imaging analysis; type: ADME, organism-based; details: in vivo, 0.5 h; procedure, shortened: as §1
[12] = as §4, with “uM in presence of protease and phosphatase” for “uM”; type: ADME, cell-free; procedure, shortened: as §5
[13] = Drug uptake in liver of Fox1nu mouse xenografted with luciferase and RFP reporter expressing human U87 cells at 10 mg/kg, iv measured after 2 hrs post drug administration by fluorescence imaging analysis; type: ADME, organism-based, U-87MG ATCC; details: in vivo; procedure, shortened: as §1
[14] = Drug metabolism in mouse serum assessed as 2-((E)-2-((E)-2-((2-Carboxyethyl)thio)-3-(2-((E)-1-(5-carboxypentyl)-3,3-dimethylindolin-2-ylidene)ethylidene)cyclohex-1-en-1-yl)vinyl)-1-(5-carboxypentyl)-3,3-dimethyl-3H-indol-1-ium chloride formation at low temperature at 50 uM by HPLC analysis; type: ADME, cell-free; procedure, shortened: as §5
[15] = Drug uptake in kidney of Fox1nu mouse xenografted with luciferase and RFP reporter expressing human U87 cells at 10 mg/kg, iv measured after 2 hrs post drug administration by fluorescence imaging analysis; type: ADME, organism-based, U-87MG ATCC; details: in vivo; procedure, shortened: as §1
[16] = Drug uptake in small intestine of Fox1nu mouse xenografted with luciferase and RFP reporter expressing human U87 cells assessed as decrease in drug residual at 10 mg/kg, iv measured after 2 hrs post drug administration by fluorescence imaging analysis; type: ADME, organism-based, U-87MG ATCC; details: in vivo; procedure, shortened: as §1
[17] = Drug uptake in Fox1nu mouse xenografted with luciferase and RFP reporter expressing human U87 cells assessed as increase in fluorescence signal in at retro-orbital vein at 10 mg/kg, iv measured after 30 mins post drug administration by fluorescence imaging analysis; type: ADME, organism-based; details: in vivo, 0.5 h; procedure, shortened: as §1
[18] = Drug uptake in kidney of Fox1nu mouse xenografted with luciferase and RFP reporter expressing human U87 cells at 10 mg/kg, iv measured after 2 days post drug administration by fluorescence imaging analysis; type: ADME, organism-based, U-87MG ATCC; details: in vivo, 48 h; procedure, shortened: as §1
[19] = Drug localization in lysosome of human U87 cells at 20 uM incubated for 45 mins by Lysotracker staining-based confocal fluorescence microscopy; type: ADME; details: u-87mg atcc, 0.75 h; procedure, shortened: as §3
[20] = Time taken for drug metabolism in mouse serum at 50 uM by HPLC analysis; type: ADME, cell-free; procedure, shortened: as §5
[21] = Half life in mouse serum at 50 uM incubated for 360 mins by HPLC analysis; type: ADME, cell-free; procedure, shortened: as §5
[22] = Drug uptake in Fox1nu mouse xenografted with luciferase and RFP reporter expressing human U87 cells assessed as decrease in drug residual at 10 mg/kg, iv measured at 144 hrs post drug administration by fluorescence imaging analysis relative to control; type: ADME, organism-based; details: in vivo; procedure, shortened: as §1
[23] = Drug uptake in lung of Fox1nu mouse xenografted with luciferase and RFP reporter expressing human U87 cells at 10 mg/kg, iv measured after 2 hrs post drug administration by fluorescence imaging analysis; type: ADME, organism-based, U-87MG ATCC; details: in vivo; procedure, shortened: as §1
U-87 MG [24] = test: Cytotoxicity against human U87 cells assessed as reduction in cell viability incubated for 72 hrs by AlamarBlue assay; type: functional, cell-based, U-87MG ATCC
U-87 MG [25] = test: Antitumor activity against luciferase and RFP reporter expressing human U87 cells xenografted in Fox1nu mouse assessed as decrease in tumor burden at 10 mg/kg, iv administered at day 4 and day 8 post inoculation and six injections weekly measured after 5 weeks by bioluminescence imaging analysis; type: functional, organism-based; details: U-87MG ATCC
U-87 MG [26] = test: Cytotoxicity against human U87 cells assessed as reduction in cell viability at 0.001 to 10 uM incubated for 72 hrs by AlamarBlue assay; type: functional, cell-based; details: U-87MG ATCC
Procedure, shortened: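 U87 cells, grown in DMEM/F12 with 10% FBS, seeded at 5000/well and left overnight. Compounds added in protein-free hybridoma medium (PFHM II) to final 0.001–10 μM and incubated 72 h at 37 °C. Viability read by AlamarBlue, 2 h, fluorescence Ex/Em 560/590 nm. IC50 taken relative to the lowest concentration beyond which no further cell death occurs.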

[27] = Half life in mouse serum; type: ADME, cell-free

## CC1(C)C(/C=C/C2=C(SCCC(=O)Nc3ccn([C@@H]4O[C@H](CO)[C@@H](O)C4(F)F)c(=O)n3)C(=C/C=C3/N(CCCCCC(=O)O)c4ccccc4C3(C)C)/CCC2)=[N+](CCCCCC(=O)O)c2ccccc21.[Cl-]
[1]
  Drug uptake: Active
HEK293
  Activity: Toxic
[2]
  fold change (FC): 10
[3]
  Activity: Non-Toxic
LN-229
  Activity: Active
[4]
  Drug uptake: Active
[5]
  half-life at 50 µM: 60 h
[6]
  Drug uptake: Active
[7]
  Drug uptake: Active
[8]
  Drug metabolism: Metabolite_Detected
[9]
  Drug uptake: Active
LN-18
  Activity: Active
[10]
  Drug uptake: Active
[11]
  Drug uptake: Active
[12]
  Drug metabolism: Metabolite_Notdetected
[13]
  Drug uptake: Active
[14]
  Drug metabolism: Metabolite_Notdetected
[15]
  Drug uptake: Active
[16]
  Drug uptake: Active
[17]
  Drug uptake: Active
[18]
  Drug uptake: Active
[19]
  Drug uptake: Active
[20]
  Time: 3 h
[21]
  half-life at 50 µM: 1 h
[22]
  fold change (FC): 100
[23]
  Drug uptake: Active
U-87 MG [24]
  IC50: 0.0209 µM
U-87 MG [25]
  Activity: Active

## O=C(CCS)Nc1ccn([C@@H]2O[C@H](CO)[C@@H](O)C2(F)F)c(=O)n1
U-87 MG [24]
  IC50: 0.011 µM

## CCCN1/C(=C/C=C2\CCCC(/C=C/C3=[N+](CCC)c4ccccc4C3(C)C)=C2SCCC(=O)Nc2ccn([C@@H]3O[C@H](CO)[C@@H](O)C3(F)F)c(=O)n2)C(C)(C)c2ccccc21.[Cl-]
[7]
  Drug uptake: Active
[19]
  Drug uptake: Active

## CCCN1/C(=C/C=C2\CCCC(/C=C/C3=[N+](CCC)c4ccccc4C3(C)C)=C2SCCC(=O)Nc2ccn([C@H]3C[C@H](O)[C@@H](CO)O3)c(=O)n2)C(C)(C)c2ccccc21
U-87 MG [24]
  IC50: 3.4 µM

## CC1(C)C(/C=C/C2=C(SCCC(=O)Nc3ccn([C@H]4C[C@H](O)[C@@H](CO)O4)c(=O)n3)C(=C/C=C3/N(CCCCCC(=O)O)c4ccccc4C3(C)C)/CCC2)=[N+](CCCCCC(=O)O)c2ccccc21
U-87 MG [26]
  Activity: Active

## CC1(C)C(/C=C/C2=C(Cl)C(=C/C=C3/N(CCCCCC(=O)O)c4ccccc4C3(C)C)/CCC2)=[N+](CCCCCC(=O)O)c2ccccc21.[Cl-]
[7]
  Drug uptake: Active
[27]
  half-life: 0.6 h
[19]
  Drug uptake: Active
